Assays:
[1] = target: T1, Vitamin K-dependent gamma-carboxylase (Rattus norvegicus) (UniProt O88496); assay: Vitamin K-dependent gamma-carboxylase activity was assayed in liver microsomes prepared from vitamin K deficient rats incubated at 17 degree Celsius for 60 min (compounds tested the ratio of 5 mM 19 and 0.5 mM 20); conditions: Microsome
T1 sequence (whole entry): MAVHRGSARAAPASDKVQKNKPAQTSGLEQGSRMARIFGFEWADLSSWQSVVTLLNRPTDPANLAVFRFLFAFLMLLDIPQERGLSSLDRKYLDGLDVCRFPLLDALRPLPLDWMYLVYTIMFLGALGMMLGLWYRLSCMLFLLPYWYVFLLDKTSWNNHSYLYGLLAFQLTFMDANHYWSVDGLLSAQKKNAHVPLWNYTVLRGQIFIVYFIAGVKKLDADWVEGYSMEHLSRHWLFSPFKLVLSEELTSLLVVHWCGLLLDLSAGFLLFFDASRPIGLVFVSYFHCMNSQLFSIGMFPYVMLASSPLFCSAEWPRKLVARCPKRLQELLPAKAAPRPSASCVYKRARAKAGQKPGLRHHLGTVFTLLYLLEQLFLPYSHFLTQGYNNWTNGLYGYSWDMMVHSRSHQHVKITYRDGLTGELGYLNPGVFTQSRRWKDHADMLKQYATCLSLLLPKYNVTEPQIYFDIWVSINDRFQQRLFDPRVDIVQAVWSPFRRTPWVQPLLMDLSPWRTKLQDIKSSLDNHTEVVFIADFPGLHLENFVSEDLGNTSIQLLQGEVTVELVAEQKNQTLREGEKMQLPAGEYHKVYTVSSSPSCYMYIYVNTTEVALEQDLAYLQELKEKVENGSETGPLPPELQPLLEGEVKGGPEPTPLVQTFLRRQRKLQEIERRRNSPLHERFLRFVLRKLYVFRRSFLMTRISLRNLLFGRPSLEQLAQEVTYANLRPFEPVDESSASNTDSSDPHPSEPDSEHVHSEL
Summary of the method: (§1)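 Liver microsomal carboxylase came from vitamin K deficient rats. Activity was taken as ¹⁴CO₂ incorporation into the Glu-site substrate, in dpm. The analogue was present at 5 mM and/or the Glu-site substrate at 0.5 mM. Incubation ran at 17 °C for 60 min. Values are mean ± SD of four values.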

[2] = target: T1, Vitamin K-dependent gamma-carboxylase (Rattus norvegicus); assay: Vitamin K-dependent gamma-carboxylase activity was assayed in liver microsomes prepared from vitamin K deficient rats incubated at 17 degree Celsius for 30 min (compounds tested the ratio of 2 mM 19 and 1 mM 20); conditions: Microsome
Summary of the method: (§2)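 Rat liver microsomes from vitamin K deficient animals were used, following the Wood and Suttie method. Carboxylation was read as ¹⁴CO₂ incorporation into the Glu-site substrate, in dpm. The cyclopropyl analogue was tested at 2 mM, the Glu-site substrate at 1 mM, each alone or combined. Incubation ran at 17 °C for 30 min. Values are mean ± SD of four values.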

Rattus norvegicus [3] = organism: Rattus norvegicus; assay: Compound was evaluated for the epoxide formation at 5 mM incubations were at 17 degree Celsius for 60 minutes; assay type: functional
Summary of the method: (§3)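 Microsomes came from vitamin K deficient rats dosed with 1 mg phylloquinone (ic) 15 min before killing. Incubation ran at 17 °C for 60 min, with the analogue at 5 mM and/or the Glu-site substrate at 0.5 mM. To extract, 0.5 mL of mix was quenched with 2 volumes of 3:2 2-propanol–hexane, vortexed, held 15 min at 4 °C, and centrifuged. The hexane layer was dried under N₂ and epoxide reported as nmol. Values are mean ± SD of four values.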

Rattus norvegicus [4] = organism: Rattus norvegicus; assay: Epoxide formation after incubation at 17 degree Celsius for 60 min (compounds tested the ratio of 5 mM 19 and 0.5 mM 20); assay type: functional; summary of the method: as §3
[5] = target: T1, Vitamin K-dependent gamma-carboxylase (Rattus norvegicus); assay: Inhibition of Vitamin K-dependent gamma-carboxylase was determined at a concentration of 2 mM, incubations were at 17 degree Celsius for 30 minutes; summary of the method: as §2
[6] = target: T1, Vitamin K-dependent gamma-carboxylase (Rattus norvegicus); assay: Inhibition of Vitamin K-dependent gamma-carboxylase was determined at a concentration of 5 mM, incubations were at 17 degree Centigrade for 60 minutes
[7] = target: T1, Vitamin K-dependent gamma-carboxylase (Rattus norvegicus); assay: Inhibition of Vitamin K-dependent gamma-carboxylase was determined at a concentration of 0.5 mM, incubations were at 17 degree Celsius for 60 minutes
[8] = target: T1, Vitamin K-dependent gamma-carboxylase (Rattus norvegicus); assay: Inhibition of vitamin K dependent carboxylase was determined at a concentration of 0.5 mM of compound along with 5 mM of 1-tert-Butoxycarbonylamino-2-carboxymethyl-cyclopropanecarboxylic acid benzyl ester; summary of the method: as §1
[9] = target: T1, Vitamin K-dependent gamma-carboxylase (Rattus norvegicus); assay: Inhibition of vitamin K dependent carboxylase was determined at a concentration of 1 mM of compound along with 2 mM of 1-tert-Butoxycarbonylamino-2-carboxymethyl-cyclopropanecarboxylic acid benzyl ester; summary of the method: as §2
Rattus norvegicus [10] = organism: Rattus norvegicus; assay: Epoxide formation was determined at a concentration 0.5 mM of compound along with 5 mM of 1-tert-Butoxycarbonylamino-2-carboxymethyl-cyclopropanecarboxylic acid benzyl ester; assay type: functional; summary of the method: as §3
Rattus norvegicus [11] = organism: Rattus norvegicus; assay: Epoxide formation was determined at a concentration of 0.5 mM incubation at 17 degree Celsius for 60 minutes; assay type: functional; summary of the method: as §3
[12] = target: T1, Vitamin K-dependent gamma-carboxylase (Rattus norvegicus); assay: Inhibition of Vitamin K-dependent gamma-carboxylase was determined at a concentration of 1 mM, incubations were at 17 degree Centigrade for 30 minutes; summary of the method: as §2
Rattus norvegicus [13] = organism: Rattus norvegicus; assay: Epoxide formation after incubation at 17 degree Centigrade for 60 min; assay type: functional; summary of the method: as §3
[14] = target: T1, Vitamin K-dependent gamma-carboxylase (Rattus norvegicus); assay: Vitamin K-dependent gamma-carboxylase activity was assayed in liver microsomes prepared from vitamin K deficient rats incubated at 17 degree Celsius for 60 min; conditions: Microsome; summary of the method: as §1
[15] = target: T1, Vitamin K-dependent gamma-carboxylase (Rattus norvegicus); assay: Vitamin K-dependent gamma-carboxylase activity was assayed in liver microsomes prepared from vitamin K deficient rats incubated at 17 degree Celsius for 30 min; conditions: Microsome; summary of the method: as §2

CC(C)(C)OC(=O)NC(CCC(=O)O)C(=O)OCc1ccccc1.CC(C)(C)OC(=O)NC1(C(=O)OCc2ccccc2)CC1CC(=O)O (stereo not given) [listing 1 of 2 here]
Carboxylase activity [1]: 12200 dpm
Carboxylase activity [2]: 5770 dpm

CC(C)(C)OC(=O)NC1(C(=O)OCc2ccccc2)CC1CC(=O)O (stereo not given) [listing 1 of 2 here]
Epoxide formation (Rattus norvegicus [3]): 5.1 nmol

CC(C)(C)OC(=O)NC(CCC(=O)O)C(=O)OCc1ccccc1.CC(C)(C)OC(=O)NC1(C(=O)OCc2ccccc2)CC1CC(=O)O (stereo not given) [listing 2 of 2 here]
Epoxide formation (Rattus norvegicus [4]): 6.7 nmol

CC(C)(C)OC(=O)NC1(C(=O)OCc2ccccc2)CC1CC(=O)O (stereo not given) [listing 2 of 2 here]
Carboxylase activity [5]: 300 dpm
Carboxylase activity [6]: 690 dpm

CC(C)(C)OC(=O)N[C@H](CCC(=O)O)C(=O)OCc1ccccc1
Carboxylase activity [7]: 12600 dpm
Carboxylase activity [8]: 12200 dpm
Carboxylase activity [9]: 5770 dpm
Epoxide formation (Rattus norvegicus [10]): 6.7 nmol
Epoxide formation (Rattus norvegicus [11]): 7.1 nmol
Carboxylase activity [12]: 5800 dpm

CC(C)(C)OC(=O)NC(CCC(=O)O)C(=O)OCc1ccccc1 (stereo not given)
Epoxide formation (Rattus norvegicus [13]): 7.1 nmol
Carboxylase activity [14]: 12600 dpm
Carboxylase activity [15]: 5800 dpm

— ChEMBL document CHEMBL1125154, “An approach to trapping gamma-glutamyl radical intermediates proposed for vitamin K dependent carboxylase: alpha,beta-methyleneglutamic acid” (1990)
